UBC13 inh: inhibitors of human UBC13 polyubiquitin chain formation | P61088 | TR-FRET | inhibition, % at 20 µM | actives 0.47% (n = 330,000); in the data active = inhibition above about 45%, passing the limit was not always enough; inconclusive = no clear call, values can overlap the other calls
SENP7 inh: inhibitors of human SENP7 protease; inhibition, % at 5 µM; AID 434973; recombinant SENP7, Z-RLRGG-aminoluciferin luminescence, 40 min; actives 1.5% (n = 330,000);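 active = inhibition above about 50% at the single test dose, limit read from the data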;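 also: plate controls were DMSO with enzyme for no effect and no enzyme buffer wells for full effect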
Target sequence (Q9BQF6 706-1050 limits assumed): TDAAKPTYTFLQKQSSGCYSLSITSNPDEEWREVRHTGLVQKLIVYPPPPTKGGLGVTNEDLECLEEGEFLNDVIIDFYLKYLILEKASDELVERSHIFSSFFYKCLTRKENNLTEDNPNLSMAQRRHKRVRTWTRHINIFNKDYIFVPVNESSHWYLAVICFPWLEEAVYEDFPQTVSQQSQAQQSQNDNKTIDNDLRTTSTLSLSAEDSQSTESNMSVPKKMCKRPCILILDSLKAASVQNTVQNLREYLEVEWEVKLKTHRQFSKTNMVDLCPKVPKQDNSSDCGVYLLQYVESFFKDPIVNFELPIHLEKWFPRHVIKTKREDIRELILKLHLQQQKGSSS
SENP6 block: blocks the human protease SENP6. Q9GZR1. Recombinant SENP6 catalytic domain, aminoluciferin luminescence. inhibition, % at 10 µM. actives 1.8% (n = 330,000);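 active = inhibition above about 50% at the single tested dose, limit read from the data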;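 also: plate controls were DMSO wells with enzyme for no effect and DMSO wells lacking enzyme for full effect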
SENP8 block-1: blocks human SENP8 cleavage of Nedd8 substrate; AID 602440; actives 0.64% (n = 360,000); inhibition, % at 20 µM; Q96LD8; recombinant SENP8, Nedd8 substrate fluorescence; in the data active = inhibition mostly above about 40%, no sharp cut-off; inactive = mostly below about 27%
Target sequence (Q96LD8 whole entry, looked up): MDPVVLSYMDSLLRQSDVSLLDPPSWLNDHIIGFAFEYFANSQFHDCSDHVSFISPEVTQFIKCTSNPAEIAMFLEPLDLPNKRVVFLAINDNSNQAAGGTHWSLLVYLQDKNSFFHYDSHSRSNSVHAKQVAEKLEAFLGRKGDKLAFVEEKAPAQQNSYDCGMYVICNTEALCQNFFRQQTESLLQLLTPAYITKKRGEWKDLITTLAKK
SENP8 block-2: SENP8 protease inhibition; Q96LD8; purified SENP8, Z-RLRGG-aminoluciferin cleavage, luminescence; inhibition, % at 10 µM; actives 1.2% (n = 330,000); in the data active = inhibition above about 50%
Apaf1 inhib: inhibitors of human Apaf-1 apoptosome. O14727. reconstituted apoptosome caspase-3 activity, DEVD-Rh110 fluorescence. inhibition, % at 20 µM. actives 0.71% (n = 330,000). AID 489030; active = inhibition of at least 40% at 20 µM;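 also: plate controls were DMSO wells for no effect and DEVD-CHO caspase inhibitor wells for full effect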
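Assay system – apoptosome proteins · Medium – Hepes buffer, pH 7.5 · Also added – cytochrome c with DEVD-Rh110 · Timing – 30 min compound preincubation, 50 min activation, room temperature · Detection – Rh110 fluorescence, excitation 480 nm, emission 540 nm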
SENP8 conf: confirmation of human SENP8 protease inhibitors; shares compounds with SENP7 inh; Recombinant SENP8, Z-RLRGG-aminoluciferin luminescence, 60 min; inhibition, % at 12.5 µM; actives 40% (n = 6,200);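 active = mean inhibition across replicates above about 50%, limit read from the data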
SENP6 conf: human SENP6 inhibition, confirmed | shares compounds with SENP7 inh | recombinant SENP6, Z-RLRGG-aminoluciferin luminescence | inhibition, % at 12.5 µM | actives 58% (n = 6,200) | AID 488915
SENP7 confirm: human SENP7 inhibition, confirmed | shares compounds with SENP7 inh | recombinant SENP7, Z-RLRGG-aminoluciferin luminescence, 40 min | inhibition, % at 12.5 µM | actives 69% (n = 6,200)
Casp3 select: selectivity test for SENP inhibitors: human caspase-3 inhibition; shares compounds with SENP7 inh; purified caspase-3, Z-DEVD-aminoluciferin luminescence, 60 min; inhibition, % at 12.5 µM; actives 60% (n = 6,200); AID 488918;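 active = mean inhibition above about 50%, limit read from the data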;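 also: plate controls were enzyme with DMSO for no effect and wells without caspase-3 for full effect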
Target sequence (P42574 28-227 limits assumed): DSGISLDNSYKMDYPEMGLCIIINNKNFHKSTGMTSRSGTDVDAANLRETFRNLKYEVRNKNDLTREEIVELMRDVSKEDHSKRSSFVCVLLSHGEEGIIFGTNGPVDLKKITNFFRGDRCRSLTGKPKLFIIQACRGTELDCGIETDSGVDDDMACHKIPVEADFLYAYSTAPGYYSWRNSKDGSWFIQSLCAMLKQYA
SENP luc ctr: counter-screen for SENP inhibitors: luminescence interference; shares compounds with SENP7 inh; Pre-incubated SENP8/Z-RLRGG-aminoluciferin, luciferase luminescence interference; inhibition, % at 12.5 µM; actives 39% (n = 6,200); AID 488919;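 active = mean inhibition above about 50% when retested at one dose, limit read from the data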;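 also: plate controls were DMSO wells with completed reaction for no effect and substrate without enzyme for full effect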
Starred values were filed as active, the others as inactive; ? = inconclusive; nt = no result shown. Only some compounds are listed: those with a hit (about 3% of all), similar ones and a draw of the others.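 The calls were made as follows, unless noted: active = mean inhibition above about 50% in the one-dose retest (limit read from the data); inactive = the rest.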

SMILES | UBC13 inh | SENP7 inh | SENP6 block | SENP8 block-1 | SENP8 block-2 | Apaf1 inhib | SENP8 conf | SENP6 conf | SENP7 confirm | Casp3 select | SENP luc ctr
O=C(Nc1ccc(CSc2ccccc2)cc1)c1ccccc1 | -9.4 | 59.4* | 19.4 | 5.3 | 12.0 | 7.4 | 11.3 | 12.4 | 2.4 | 1.8 | 0.0
CCCCCCCCC(c1nc2ccccc2[nH]1)N1CCN=C1c1cc2ccccc2[nH]1 (stereo not given) | nt | nt | nt | -2.6 | nt | nt | nt | nt | nt | nt | nt
O=C(Oc1ccc(/C=N/O)cc1)c1ccccc1 | 1.3 | 80.0* | 78.2* | 3.4 | 45.4 | -4.3 | 66.2* | 64.8* | 89.4* | 71.9* | 79.3*
CCCN1C(=O)c2ccc(C(=O)Nc3ccccc3C(=O)O)cc2C1=O | 1.4 | 15.6 | 88.6* | 17.6 | 79.5* | 6.1 | 85.6* | 85.1* | 96.9* | 43.6 | 89.4*
CCCCCOc1ccc(CSc2ncn[nH]2)cc1 | -7.8 | 15.8 | 64.9* | -17.4 | 49.9 | 10.1 | 70.9* | 68.0* | 85.7* | 25.0 | 74.2*
N/C(=N\OC(=O)c1ccccc1[N+](=O)[O-])c1ccccn1 | 3.3 | 61.4* | 54.0* | -2.2 | 41.6 | -4.5 | 64.7* | 60.8* | -6.8 | 86.2* | 66.5*
CC(C)c1ccc(NC(=O)CNC(=O)Cn2ccc3ccccc3c2=O)cc1 | -4.9 | -6.7 | -21.5 | -46.9 | -6.0 | -2.4 | nt | nt | nt | nt | nt
CCN(CC)Cc1cc(C(=O)O)c(C)o1 | 8.2 | 0.5 | -13.1 | 6.0 | -5.1 | -4.0 | nt | nt | nt | nt | nt
O=C(NN/C(=N/S(=O)(=O)c1ccc(Cl)cc1)c1ccccc1)c1cccc(Cl)c1 | -0.2 | 84.7* | 86.3* | 19.6 | 71.0* | 12.3 | 50.7* | 64.0* | 87.1* | 63.0* | 38.5
Clc1cccc(-c2cc3nc4c(c(NCc5ccco5)n3n2)CCCC4)c1 | 2.1 | 26.2 | 81.1* | -265.9 | 52.6* | 2.4 | -4.1 | 7.5 | 3.3 | 6.7 | 3.6
O=c1c2ccccc2oc2ccc(-c3ccc4cc[nH]c4c3)cc12 | 10.4 | 61.7* | 50.3* | -17.8 | 53.1* | 10.2 | -10.0 | 3.8 | 7.5 | 3.0 | -1.7
O=C(/C=C\Nc1ccccn1)c1ccc(Cl)cc1 | -0.3 | 7.7 | 95.5* | -179.7 | 94.7* | -19.5 | 36.3 | 77.0* | 87.7* | 75.2* | 30.9
CCOC(=O)c1cnn(-c2ncnc3c2oc2ccccc23)c1N | 1.4 | 72.7* | 15.5 | 15.4 | 9.5 | -5.5 | 2.4 | 8.2 | 32.2 | 44.5 | 12.1
Cc1ccc(C(=O)O/N=C2\CCCc3ccccc32)cc1 | -16.4 | 97.4* | 97.2* | 12.2 | 90.1* | 19.6 | 71.6* | 98.5* | 102.7* | 84.6* | 12.4
CCN(CC)C(=O)C1=C(C)N(CCCN2CCCC2=O)C(=O)C(CC(=O)NC2CCCC2)C1 (stereo not given) | nt | nt | nt | -2.0 | nt | nt | nt | nt | nt | nt | nt
Cc1nc(-c2cccc(Br)c2)ccc1C(=O)O | -5.8 | 57.8* | -7.0 | 13.2 | 33.0 | 0.7 | 55.2* | 50.6* | 80.7* | 87.5* | 64.7*
Cc1ccccc1CN1C(=O)c2ccccc2C1c1nnnn1-c1ccc2c(c1)OCCO2 (stereo not given) | nt | nt | nt | 7.8 | nt | nt | nt | nt | nt | nt | nt
Cc1ccc(CNC(=O)Nc2nnc([C@@H]3C[C@H](O)[C@@H](CO)O3)s2)cc1 | nt | nt | nt | 13.0 | nt | nt | nt | nt | nt | nt | nt
O=C(c1ccc([N+](=O)[O-])cc1)c1cc2ccc(O)cc2oc1=O | -24.1 | 70.8* | 83.3* | 12.3 | 77.9* | 1.8 | 22.9 | 64.9* | 5.5 | 70.7* | 6.6
Cc1c(C)c2ccc(OCC(=O)Nc3nccs3)cc2oc1=O | 14.4 | 83.7* | 56.1* | -389.3 | 51.0* | -10.5 | 6.0 | 9.2 | 33.0 | 42.0 | 2.4
c1ccc(CSc2nc3ccccc3[nH]2)cc1 | -6.8 | 76.9* | -12.7 | 16.7 | 68.9* | -0.7 | 61.8* | 72.4* | 93.5* | 79.8* | 23.8
O=C(Nc1nc2ccccc2[nH]1)c1cccc(Br)c1 | 2.3 | 56.9* | -16.9 | -10.9 | 2.6 | 8.3 | -6.1 | 0.9 | 2.9 | 34.4 | 9.5
Cc1ccc(-c2ccnc3c(Cl)c(C)nn23)cc1 | 14.9 | -6.6 | 12.9 | -37.6 | 3.5 | 10.0 | nt | nt | nt | nt | nt
COc1cccc(C(=O)Nc2nc3ccccc3[nH]2)c1 | 1.7 | 95.1* | 93.6* | -1.0 | 89.8* | 8.8 | 5.8 | 92.7* | 101.6* | 95.8* | 17.2
CCN(CC)C(=O)c1cccc(-c2csc(C(O)c3ccc(F)c(F)c3)n2)c1 (stereo not given) | nt | nt | nt | -31.7 | nt | nt | nt | nt | nt | nt | nt
SMILES | UBC13 inh | SENP7 inh | SENP6 block | SENP8 block-1 | SENP8 block-2 | Apaf1 inhib | SENP8 conf | SENP6 conf | SENP7 confirm | Casp3 select | SENP luc ctr
C[C@@H]1CCCCO[C@H](CN(C)S(=O)(=O)c2ccccc2)[C@@H](C)CN([C@H](C)CO)C(=O)c2cc(NC(=O)Cc3ccccc3)ccc2O1 | nt | nt | nt | 8.7 | nt | nt | nt | nt | nt | nt | nt
CC(C)(C)c1ccc(C(=O)NCCN2CCOCC2)cc1 | -1.2 | 2.2 | -13.2 | 17.2 | 5.9 | -17.8 | nt | nt | nt | nt | nt
c1ccc(Cn2ncc3c(N4CCN(c5ccccc5)CC4)ncnc32)cc1 | nt | nt | nt | 11.1 | nt | nt | nt | nt | nt | nt | nt
CC1C(=O)N(Cc2cn(CCC3OCCCO3)nn2)CCS(=O)(=O)N1Cc1ccc(-c2ccc(Cl)c(Cl)c2)cc1 (stereo not given) | nt | nt | nt | -2.2 | nt | nt | nt | nt | nt | nt | nt
Cc1ccc(NC(=O)C(=O)c2ccc(C)cc2)cc1 | 1.2 | 62.2* | 65.0* | 9.3 | 54.4* | 1.1 | 59.1* | 58.7* | 86.6* | 59.5* | 34.8
O=C(O)c1ccc(OCc2ccc(C(=O)O)o2)cc1 | -2.2 | 92.1* | 88.4* | 24.1 | 83.5* | -1.3 | 87.2* | 88.0* | 99.1* | 54.7* | 70.9*
N/C(=N\OC(=O)c1ccccc1Cl)c1ccc(Cl)cc1 | 4.3 | 83.9* | 85.2* | 19.7 | 69.5* | 0.8 | 71.3* | 70.1* | 93.2* | 62.3* | 79.1*
NC(=O)C1(Nc2ccc(Cl)cc2)CCCC1 | nt | nt | nt | 15.9 | nt | nt | nt | nt | nt | nt | nt
O=C(Nc1sc2c(c1C(=O)O)CCCCC2)c1cccnc1 | -9.4 | -0.8 | 29.0 | -15.2 | 22.9 | -0.7 | nt | nt | nt | nt | nt
Cc1cccc(C)c1Nc1cn[nH]c1 | nt | nt | nt | 23.1 | nt | nt | nt | nt | nt | nt | nt
O=C(CCCN1C(=O)/C(=C/c2ccccc2Cl)SC1=S)Nc1cccnc1 | -1.0 | 51.1* | 36.2 | 17.9 | 46.6 | 29.6 | -0.4 | 47.8 | 13.6 | 23.9 | 6.5
c1ccc2c(c1)Cn1c-2nc2ccccc21 | 1.0 | 90.8* | 92.4* | -1.4 | 81.2* | -4.1 | 89.8* | 88.4* | 98.8* | 95.4* | 86.4*
N#Cc1c(-c2ccccc2Cl)noc1/C=C/Nc1ccc(C(=O)O)cc1 | -1.4 | 68.7* | 94.8* | -338.1 | 95.3* | -8.4 | 88.7* | 97.0* | 97.2* | 84.1* | 11.9

High-throughput results (PubChem BioAssay)
